Measurements published in ChEMBL document CHEMBL2029242 (J Med Chem, 2012).

Tests used:
[1] = Terminal half life in Sprague-Dawley rat at 1 mg/kg, iv and 10 mg/kg, po; format: ADME, organism-based; conditions: in vivo, read-out: beta t1/2 (converted)
In short: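 Male Sprague-Dawley rats (250–350 g, jugular-catheterized) received a single dose either iv at 1 mg/kg in 3:1 PEG400/water (n = 2) or po at 10 mg/kg in Pharmatek #6 (n = 3). Plasma was sampled at 5 min (iv only), 15 and 30 min, and 1, 2, 4, 6 and 24 h. Samples were analyzed by LC-MS/MS after acetonitrile precipitation. Parameters came from noncompartmental linear-trapezoidal analysis of individual animals.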

[2] = AUC (infinity) in Sprague-Dawley rat at 10 mg/kg, po; format: ADME, organism-based; parameters: time infinity, dose 10 mg/kg, route oral; conditions: plasma
In short: (§1)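 Single-dose PK. Rats: male Sprague−Dawley, jugular-catheterized, 1 mg/kg iv in 3:1 PEG400/water (n = 2) and 10 mg/kg po in Pharmatek #6 (n = 3). Female athymic nude mice: 100 mg/kg po in Pharmatek #6 (n = 3). Beagle dogs and male cynomolgus monkeys (n = 3): crossover, 1 mg/kg iv and 10 mg/kg po in 22% HPβCD, overnight fast. Plasma LC-MS/MS to 24 h; noncompartmental parameters, mean ± SD.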

[3] = Cmax in Sprague-Dawley rat at 10 mg/kg, po; format: ADME, organism-based; parameters: dose 10 mg/kg, route oral; conditions: in vivo; in short: as §1
[4] = Stability in rat liver microsomes assessed as compound remaining at 1 uM after 60 mins; format: ADME, Microsome; conditions: read-out: Stability
In short: (§2)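 Pooled liver microsomes (0.5 mg/mL) were premixed with 0.1 M phosphate buffer pH 7.4, 6.5 mM MgCl2 and test compound (1 μM final, 0.2% DMSO). NADPH (1 mM) started the reaction at 37 °C, in duplicate. Minus-NADPH and testosterone controls were included. Aliquots were taken at 0, 5, 15, 30 and 60 min and quenched in acetonitrile containing internal standard.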

[5] = target: Tyrosine-protein kinase JAK1 (Homo sapiens, UniProt P23458); assay: Inhibition of JAK1 in human HEK293 cells after 1 hr by competition binding assay; format: cell-based
Tyrosine-protein kinase JAK1, sequence (P23458 whole entry): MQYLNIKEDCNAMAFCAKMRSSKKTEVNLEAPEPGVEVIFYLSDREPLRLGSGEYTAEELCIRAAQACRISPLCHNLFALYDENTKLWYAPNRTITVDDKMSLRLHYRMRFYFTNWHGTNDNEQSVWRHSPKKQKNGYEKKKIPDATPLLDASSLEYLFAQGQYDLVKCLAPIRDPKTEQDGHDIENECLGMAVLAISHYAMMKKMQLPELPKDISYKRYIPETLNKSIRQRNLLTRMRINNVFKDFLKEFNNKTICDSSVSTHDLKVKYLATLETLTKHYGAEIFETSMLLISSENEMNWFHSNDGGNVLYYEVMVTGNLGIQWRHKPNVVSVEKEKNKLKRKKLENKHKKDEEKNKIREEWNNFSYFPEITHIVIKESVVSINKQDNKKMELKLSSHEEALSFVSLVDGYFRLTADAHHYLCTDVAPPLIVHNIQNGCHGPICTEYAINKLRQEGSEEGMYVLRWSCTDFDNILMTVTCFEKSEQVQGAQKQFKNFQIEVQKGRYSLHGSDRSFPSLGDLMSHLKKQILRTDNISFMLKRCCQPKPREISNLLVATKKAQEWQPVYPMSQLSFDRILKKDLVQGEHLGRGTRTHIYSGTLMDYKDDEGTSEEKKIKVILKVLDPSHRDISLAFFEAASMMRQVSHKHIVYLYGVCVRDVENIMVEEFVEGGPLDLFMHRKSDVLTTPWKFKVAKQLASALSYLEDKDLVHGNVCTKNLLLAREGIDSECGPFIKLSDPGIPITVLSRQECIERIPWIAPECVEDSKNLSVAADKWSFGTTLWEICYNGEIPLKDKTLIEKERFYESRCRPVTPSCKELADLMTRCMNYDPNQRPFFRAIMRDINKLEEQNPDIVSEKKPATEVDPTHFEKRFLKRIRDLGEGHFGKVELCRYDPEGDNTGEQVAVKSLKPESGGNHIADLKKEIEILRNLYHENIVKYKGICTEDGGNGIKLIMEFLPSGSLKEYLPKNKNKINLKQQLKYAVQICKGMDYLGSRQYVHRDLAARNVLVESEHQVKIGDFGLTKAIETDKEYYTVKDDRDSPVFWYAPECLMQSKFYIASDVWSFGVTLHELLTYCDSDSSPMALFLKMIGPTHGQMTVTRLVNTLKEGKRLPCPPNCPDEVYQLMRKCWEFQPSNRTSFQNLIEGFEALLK
In short: (§3)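 KINOMEscan competition binding. Binding reactions ran at rt for 1 h. Unbound kinase was captured on an immobilized affinity ligand and quantified by qPCR. Each kinase was tested individually.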

[6] = target: Dual specificity mitogen-activated protein kinase kinase 1 (Homo sapiens, UniProt Q02750); assay: Inhibition of MEK1 in human HEK293 cells after 1 hr by competition binding assay; format: cell-based; in short: as §3
Dual specificity mitogen-activated protein kinase kinase 1, sequence (Q02750 whole entry): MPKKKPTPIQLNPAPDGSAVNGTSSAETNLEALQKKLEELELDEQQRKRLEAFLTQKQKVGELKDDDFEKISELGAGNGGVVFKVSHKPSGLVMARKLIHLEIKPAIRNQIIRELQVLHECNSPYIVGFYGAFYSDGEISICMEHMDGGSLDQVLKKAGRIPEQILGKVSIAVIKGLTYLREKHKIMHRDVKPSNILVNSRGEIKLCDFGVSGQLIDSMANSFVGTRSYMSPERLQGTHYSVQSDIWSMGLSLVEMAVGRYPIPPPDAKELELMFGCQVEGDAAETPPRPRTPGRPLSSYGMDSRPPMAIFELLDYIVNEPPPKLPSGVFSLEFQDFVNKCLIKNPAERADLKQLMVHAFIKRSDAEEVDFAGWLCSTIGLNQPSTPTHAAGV

SK-MEL-28 = assay: Cytotoxicity against human SK-MEL-28 cells expressing BRAF V600E mutant after 72 hrs by cell titer blue assay; format: functional, cell-based; conditions: SK-MEL-28, 72 h
In short: (§4)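 Cells were grown in ATCC-recommended media and kept overnight in 0.5% serum. They were then exposed to compound for 72 h, and Cell Titer Blue was added for 3 h. EC50 came from fluorometric concentration−response curves, run in duplicate and repeated at least once.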

HCT-116 = assay: Cytotoxicity against human HCT116 cells expressing wild type BRAF after 72 hrs by cell titer blue assay; format: functional, cell-based; conditions: HCT-116, 72 h; in short: as §4
[7] = AUC (infinity) in athymic nude mouse at 100 mg/kg, po; format: ADME, organism-based; parameters: time infinity, dose 100 mg/kg, route oral; conditions: plasma; in short: as §1
[8] = Volume of distribution in beagle dog at 1 mg/kg, iv and 10 mg/kg, po; format: ADME, organism-based, Canis lupus familiaris; conditions: in vivo
In short: (§5)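 Male non-naive cynomolgus monkeys (2.6–3.4 kg) and beagle dogs (10.3–11.9 kg), n = 3 each, were dosed in a crossover design with a ≥7-day washout. Doses were 10 mg/kg by nasogastric gavage and 1 mg/kg as a saphenous iv bolus, both free base in 22% HPβCD. Animals were fasted overnight until about 4 h post dose. Femoral plasma was sampled from predose to 24 h and analyzed by LC-MS/MS. Parameters came from noncompartmental analysis; mean ± SD reported.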

[9] = Half life in beagle dog at 1 mg/kg, iv and 10 mg/kg, po; format: ADME, organism-based, Canis lupus familiaris; conditions: in vivo; in short: as §1
[10] = AUC (0 to 24 hrs) in beagle dog at 10 mg/kg, po; format: ADME, organism-based, Canis lupus familiaris; parameters: time < 24 hr, dose 10 mg/kg, route oral; conditions: plasma; in short: as §1
[11] = Oral bioavailability in beagle dog at 10 mg/kg; format: ADME, organism-based, Canis lupus familiaris; conditions: in vivo; in short: as §5
[12] = Half life in Cynomolgus monkey at 1 mg/kg, iv and 10 mg/kg, po; format: ADME, organism-based, Macaca fascicularis; conditions: in vivo; in short: as §1
[13] = Half life in dog liver microsomes; format: ADME, Canis lupus familiaris, Microsome
In short: (§6)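 Pooled liver microsomes (0.5 mg/mL) in 0.1 M phosphate pH 7.4 with 6.5 mM MgCl2 and compound at 1 μM (0.2% DMSO). NADPH (1 mM) started the reaction at 37 °C, with minus-NADPH and testosterone controls. Aliquots taken at 0, 5, 15, 30 and 60 min were quenched in acetonitrile; duplicates.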

Liver microsomes = assay: Intrinsic clearance in human liver microsomes; format: ADME, Microsome; in short: as §2
[14] = Half life in human liver microsomes; format: ADME, Microsome; in short: as §6
[15] = Intrinsic clearance in Cynomolgus monkey liver microsomes; format: ADME, Macaca fascicularis, Microsome; in short: as §6
Cytochrome P450 1A2 = Cytochrome P450 1A2 (Homo sapiens, UniProt P05177); assay: Inhibition of human CYP1A2; format: ADME
Cytochrome P450 1A2, sequence (P05177 whole entry, canonical isoform): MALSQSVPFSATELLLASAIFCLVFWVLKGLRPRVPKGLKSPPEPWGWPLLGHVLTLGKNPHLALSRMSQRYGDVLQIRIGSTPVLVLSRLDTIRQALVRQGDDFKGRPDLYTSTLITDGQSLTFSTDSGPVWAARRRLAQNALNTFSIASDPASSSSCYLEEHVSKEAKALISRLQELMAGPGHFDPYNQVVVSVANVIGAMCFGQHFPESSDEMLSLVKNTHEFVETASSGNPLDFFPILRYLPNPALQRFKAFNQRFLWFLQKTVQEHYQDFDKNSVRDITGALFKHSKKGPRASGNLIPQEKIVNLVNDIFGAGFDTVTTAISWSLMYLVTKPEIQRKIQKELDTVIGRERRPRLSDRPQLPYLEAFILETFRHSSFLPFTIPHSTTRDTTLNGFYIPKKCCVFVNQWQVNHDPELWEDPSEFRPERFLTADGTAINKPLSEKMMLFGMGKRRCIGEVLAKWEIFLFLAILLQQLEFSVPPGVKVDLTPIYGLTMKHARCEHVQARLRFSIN
In short: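 Pooled human liver microsomes (0.25 mg/mL) with NADPH (1 mM) and five pooled probe substrates (testosterone, diclofenac, dextromethorphan, mephenytoin, phenacetin). Test compound ran at eight concentrations, 0.31−40 μM, 20 min at 37 °C, with pooled control inhibitors in parallel. Isoform-specific metabolites were measured by LC-MS/MS.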

Mus musculus [16] = assay: Toxicity in athymic nude mouse xenografted with human COLO205 cells at 100 mg/kg, po bid for 14 days; format: organism-based, COLO 205; parameters: dose 100 mg/kg, route oral; conditions: in vivo, 336 h
In short: (§7)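 Athymic nude mice (20–25 g) were inoculated subcutaneously in the flank with 1×10^6 Colo-205 cells. At 150–200 mm3 they were randomized (n = 10/group) to oral vehicle (22% HPβCD) or 10, 30 or 100 mg/kg BID for 14 days. Calipers were used three times weekly. Body weight and behavior were monitored, with 7–10 days of follow-up after dosing. Partial regression meant volume falling in ≥3 successive measurements, ending below baseline but still palpable.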

Mus musculus [17] = assay: Toxicity in athymic nude mouse xenografted with human COLO205 cells at 100 mg/kg, po bid for 14 days measured upto 1 week post dosing; format: organism-based, COLO 205; parameters: dose 100 mg/kg, route oral; conditions: in vivo; in short: as §7
Mus musculus [18] = assay: Inhibition of BRAF V600E mutant-mediated MEK phosphorylation in human COLO205 cells xenografted in athymic nude mouse at 30 mg/kg, po after 6 hrs; format: functional; conditions: COLO 205, 6 h
In short: (§8)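 Mice bearing Colo-205 xenografts got one oral dose in 22% HPβCD; vehicle controls were run. Tumors were collected at time points over 24 h and lysed. pMEK and total MEK in the lysates were measured by immunoblotting and ELISA, and pMEK was normalized to total MEK.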

Mus musculus [19] = assay: Inhibition of BRAF V600E mutant-mediated MEK phosphorylation in human COLO205 cells xenografted in athymic nude mouse at 55 mg/kg, po after 10 hrs; format: functional; conditions: COLO 205, 10 h; in short: as §8
hERG (KCNH2) = hERG (KCNH2) (Homo sapiens, UniProt Q12809); assay: Inhibition of human ERG at 10 uM
hERG (KCNH2), sequence (Q12809 whole entry): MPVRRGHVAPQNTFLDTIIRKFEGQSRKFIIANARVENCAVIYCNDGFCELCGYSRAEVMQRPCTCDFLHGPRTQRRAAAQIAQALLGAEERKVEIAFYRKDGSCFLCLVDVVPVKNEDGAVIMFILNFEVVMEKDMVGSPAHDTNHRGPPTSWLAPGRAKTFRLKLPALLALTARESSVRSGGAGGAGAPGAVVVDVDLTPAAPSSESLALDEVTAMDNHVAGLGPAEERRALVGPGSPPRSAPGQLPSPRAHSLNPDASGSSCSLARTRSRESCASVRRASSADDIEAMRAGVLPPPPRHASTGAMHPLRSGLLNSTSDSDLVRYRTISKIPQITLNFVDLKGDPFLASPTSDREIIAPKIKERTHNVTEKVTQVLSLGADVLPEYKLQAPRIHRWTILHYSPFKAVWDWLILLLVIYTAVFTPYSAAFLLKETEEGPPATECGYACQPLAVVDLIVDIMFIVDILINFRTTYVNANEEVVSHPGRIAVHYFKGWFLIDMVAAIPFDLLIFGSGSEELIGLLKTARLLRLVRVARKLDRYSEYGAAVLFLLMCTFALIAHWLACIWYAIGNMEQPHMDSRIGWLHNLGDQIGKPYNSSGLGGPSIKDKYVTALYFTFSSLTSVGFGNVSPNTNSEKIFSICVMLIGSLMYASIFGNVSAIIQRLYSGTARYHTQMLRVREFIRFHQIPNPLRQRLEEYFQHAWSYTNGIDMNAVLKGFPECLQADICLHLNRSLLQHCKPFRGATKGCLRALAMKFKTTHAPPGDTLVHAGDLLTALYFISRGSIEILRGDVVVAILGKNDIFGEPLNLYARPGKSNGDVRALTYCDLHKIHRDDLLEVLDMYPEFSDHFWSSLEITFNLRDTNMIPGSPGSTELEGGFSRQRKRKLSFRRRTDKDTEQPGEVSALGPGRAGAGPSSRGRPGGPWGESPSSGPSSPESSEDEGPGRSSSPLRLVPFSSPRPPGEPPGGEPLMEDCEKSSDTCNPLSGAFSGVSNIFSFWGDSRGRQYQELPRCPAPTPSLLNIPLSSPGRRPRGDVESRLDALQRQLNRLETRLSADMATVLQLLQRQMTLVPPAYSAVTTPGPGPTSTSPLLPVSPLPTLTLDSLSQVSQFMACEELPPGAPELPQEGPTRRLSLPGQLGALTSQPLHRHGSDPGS
In short: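 Whole-cell patch clamp on CHO cells stably expressing hERG. Baseline was set in external solution with 0.1% DMSO. Test article was then applied until steady state, up to 12 min.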

[20] = target: Serine/threonine-protein kinase B-raf (Homo sapiens, UniProt P15056, V600E)
Serine/threonine-protein kinase B-raf, sequence (P15056 2-766 V600E limits assumed): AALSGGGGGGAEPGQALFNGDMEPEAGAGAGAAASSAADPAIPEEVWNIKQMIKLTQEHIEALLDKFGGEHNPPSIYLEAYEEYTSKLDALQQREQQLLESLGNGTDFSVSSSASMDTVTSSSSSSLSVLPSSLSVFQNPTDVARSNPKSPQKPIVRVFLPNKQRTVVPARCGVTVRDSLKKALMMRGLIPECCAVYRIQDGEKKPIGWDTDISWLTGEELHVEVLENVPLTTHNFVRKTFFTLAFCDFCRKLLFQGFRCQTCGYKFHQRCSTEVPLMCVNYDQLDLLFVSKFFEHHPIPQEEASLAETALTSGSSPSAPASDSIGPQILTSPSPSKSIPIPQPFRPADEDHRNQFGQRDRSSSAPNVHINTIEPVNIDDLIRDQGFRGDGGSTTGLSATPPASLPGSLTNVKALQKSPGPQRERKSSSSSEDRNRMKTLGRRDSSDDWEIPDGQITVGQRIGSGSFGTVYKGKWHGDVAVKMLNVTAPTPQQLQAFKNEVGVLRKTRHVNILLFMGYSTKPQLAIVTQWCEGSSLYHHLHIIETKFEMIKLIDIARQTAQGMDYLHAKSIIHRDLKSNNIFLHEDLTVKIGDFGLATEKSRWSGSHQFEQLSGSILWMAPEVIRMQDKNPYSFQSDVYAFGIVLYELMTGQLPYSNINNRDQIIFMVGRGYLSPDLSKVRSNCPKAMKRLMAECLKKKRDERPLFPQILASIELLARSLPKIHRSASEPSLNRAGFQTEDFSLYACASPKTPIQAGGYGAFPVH

`COc1cc2ncnc(Oc3cccc(NC(=O)Nc4cc(C(C)(C)C(F)(F)F)on4)c3)c2cc1OC` [CEP-32496] gave a half-life [1] of 7.8 h, an AUC(0-inf) [2] of 74.4 µM·h and a Cmax [3] of 6.5 µM. For the same compound, the remaining at 1 h, 1 µM [4] was 81%, the Kd [5] was over 10000 nM and the Kd [6] was 7100 nM. The EC50 (SK-MEL-28) was 454 nM, the EC50 (HCT-116) was 669 nM and the AUC(0-inf) [7] was 394 µM·h. The Vd [8] was 4.5 L/kg, the half-life [9] was 12 h and the AUC(0-t) at 24 h [10] was 55.1 µM·h. It also gave a bioavailability [11] of 100%, a half-life [12] of 4.9 h and a half-life [13] of over 1 h. For the same compound, the CLH (Liver microsomes) was under 23 µL/min/mg, the half-life [14] was over 1 h and the CLH [15] was under 23 µL/min/mg. For the same compound, the IC50 (Cytochrome P450 1A2) was over 10000 nM, the Activity (Mus musculus [16]) was “Non-toxic” and the Activity (Mus musculus [17]) was “Non-toxic”. The inhibition in vivo at 30 mg/kg (Mus musculus [18]) was 75%, the inhibition in vivo at 55 mg/kg (Mus musculus [19]) was 57% and the inhibition at 10 µM (hERG (KCNH2)) was under 10%. The IC50 [20] was 82 nM.
